Columns and labels:
[1] = Displacement of [3H]YM-09151-2 from human dopamine D4.2 receptor in membrane suspensions by liquid scintillation counter
D(2) dopamine receptor = D(2) dopamine receptor (Homo sapiens, UniProt P14416); test: Displacement of [3H]YM-09151-2 from human dopamine D2S receptor in membrane suspensions by liquid scintillation counter
Homo sapiens = species on record: Homo sapiens; test: Selectivity ratio of Ki for human dopamine D2S receptor to Ki for human dopamine D4.2 receptor
[2] = Displacement of [3H]prazosin from adrenergic alpha1 receptor in ICR mouse brain homogenate; type: tissue-based
Outline: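 Brain tissue was homogenized in 19 vol. of 50 mM Tris–HCl pH 7.5 and centrifuged at 40,000g for 15 min, then the pellet was washed once and resuspended in 24 vol. buffer. Homogenate (about 400 protein) was incubated with [3H]prazosin (0.05–1 nM) for 1 h at 20 °C. Binding was ended by rapid filtration, with filter-bound radioactivity counted by liquid scintillation.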

D(2) dopamine receptor, sequence (P14416 whole entry): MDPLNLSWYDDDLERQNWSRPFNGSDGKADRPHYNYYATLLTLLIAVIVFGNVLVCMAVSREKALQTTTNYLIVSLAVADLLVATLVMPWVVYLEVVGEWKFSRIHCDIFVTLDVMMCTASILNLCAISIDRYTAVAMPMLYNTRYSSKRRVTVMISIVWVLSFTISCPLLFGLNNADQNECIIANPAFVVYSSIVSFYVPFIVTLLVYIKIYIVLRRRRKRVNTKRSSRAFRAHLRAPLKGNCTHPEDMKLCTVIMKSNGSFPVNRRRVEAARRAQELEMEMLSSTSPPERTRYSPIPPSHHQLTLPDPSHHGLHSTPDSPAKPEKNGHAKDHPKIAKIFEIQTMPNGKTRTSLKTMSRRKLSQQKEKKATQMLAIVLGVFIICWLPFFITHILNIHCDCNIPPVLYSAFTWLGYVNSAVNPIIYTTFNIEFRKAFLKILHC

SMILES	Ki [1]	Ki (D(2) dopamine receptor)	Ratio Ki (Homo sapiens)	Ki [2]
O=C(CCCN1CCC(O)(c2ccc(Cl)cc2)CC1)c1ccc(F)cc1 [HALOPERIDOL]	9.32 nM	–	–	–
Cc1ccc(N2CCN([C@H](C)[C@H]3C[C@]3(C)c3ccccc3)CC2)c(C)c1	4660 nM	> 10000 nM	> 2.1	401 nM
Cc1ccc(N2CCN(C[C@H]3C[C@@H]3c3ccccc3)CC2)c(C)c1	130 nM	–	–	432 nM

Further compounds by falling Ki [1], results first:

Ki [1]	Ki (D(2) dopamine receptor)	Ratio Ki (Homo sapiens)	Ki [2]	SMILES
4190 nM	> 10000 nM	> 2.4	250 nM	Cc1ccc(N2CCN([C@@H](C)[C@H]3C[C@]3(C)c3ccccc3)CC2)c(C)c1
2050 nM	–	–	537 nM	Cc1ccc(N2CCN(C[C@@H]3C[C@@H]3c3ccccc3)CC2)c(C)c1
897 nM	–	–	521 nM	Cc1ccc(N2CCN(C[C@H]3C[C@H]3c3ccccc3)CC2)c(C)c1
236 nM	> 10000 nM	> 42	906 nM	Cc1ccc(N2CCN(C[C@H]3C[C@]3(C)c3ccccc3)CC2)c(C)c1

From ChEMBL document CHEMBL1144236, “Synthesis of 1-arylpiperazyl-2-phenylcyclopropanes designed as antidopaminergic agents: cyclopropane-based conformationally restricted analogs of haloperidol” (Bioorg Med Chem, 2008)
